Rows were chosen to be rich in hits. Some 1.7% of all compounds tested hit in one or more screens of this group.
PfHsp90 set2: inhibits growth of yeast expressing Plasmodium falciparum Hsp90; S. cerevisiae expressing PfHsp90, BacTiter-Glo ATP, 48 h; yeast lacking PDR1 and PDR3 efflux regulators; inhibition, % at 9.4 µM; 310,000 tested, 0.32% active;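 active means every replicate shows inhibition above about 80%, whatever the replicate mean, limit read from the data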;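 further: 0% = DMSO neutral controls and 100% = 20 µM radicicol positive controls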
PglD DTNB: blocks C. jejuni PglD acetyltransferase activity. purified PglD enzyme, DTNB colorimetric CoA detection. inhibition, % at 12.5 µM. 360,000 tested, 0.098% active. AID 602405; in the data active means inhibition above about 16%, passing the limit was not always enough
SKKanGAS inh: SKKanGAS growth inhibition; S. pyogenes SKKanGAS, kanamycin growth, BacTiter-Glo, 6 h; inhibition, % at 7.5 µM; 300,000 tested, 1.3% active; AID 1662;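 active means mean replicate score, as percent of positive control median, at least 50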;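 further: strain carries kanamycin resistance gene driven by streptokinase promoter and grows in 40 µg/ml kanamycin; loss of luminescence reflects streptokinase promoter inhibition or plain growth inhibition; 0% = median of DMSO wells and 100% = positive control at its reference dose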
FN deposition inh: fibronectin deposition inhibition. inhibition, % at 12.6 µM. 350,000 tested, 0.086% active. AID 743247. AH1F fibroblasts, Alexa488-fibronectin deposition fluorescence, overnight;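 active means mean inhibition across replicates of 30% or more, regardless of how many single replicates reach that level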;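 further: positive control wells lacked labelled fibronectin entirely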
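Material – AH1F fibroblast monolayer, labelled fibronectin deposition · Reagent – labelled fibronectin 24 nM · Timing – 1 h adhesion, overnight exposure · Measured by – fluorescence at 485 nm excitation, 525 nm emission · Read-out – inhibition of fibronectin deposition signal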
Rtt109 Vps75: C. albicans Rtt109 histone acetyltransferase inhibition; Q5AAJ8; purified Rtt109/Vps75, ThioGlo CoA-SH fluorescence, 4 h; AID 540336; inhibition, % at 34.9 µM; 330,000 tested, 0.16% active;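 active means inhibition of at least 50% in every replicate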
Target sequence (Q5AAJ8 whole entry, looked up): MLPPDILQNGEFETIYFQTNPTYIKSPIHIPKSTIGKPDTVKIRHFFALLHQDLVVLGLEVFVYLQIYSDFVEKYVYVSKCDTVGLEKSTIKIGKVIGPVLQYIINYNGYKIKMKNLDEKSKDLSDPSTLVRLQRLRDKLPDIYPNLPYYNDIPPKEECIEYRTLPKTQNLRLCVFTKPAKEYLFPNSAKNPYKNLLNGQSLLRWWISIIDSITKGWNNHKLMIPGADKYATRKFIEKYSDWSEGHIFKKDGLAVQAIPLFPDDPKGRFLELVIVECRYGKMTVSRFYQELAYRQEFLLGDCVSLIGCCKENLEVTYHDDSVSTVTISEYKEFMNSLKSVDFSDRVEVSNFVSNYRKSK
CSC inhib: blocks cancer stem cells; inhibition, % at 7.5 µM; cancer stem cell-like cells viability, luminescence; 300,000 tested, 1.1% active; in the data active means inhibition above about 75%; tested in HMLE shEcad cells
An asterisk follows results filed as active; ? = inconclusive; . = no result shown; + = active, no number.

SMILES | PfHsp90 set2 | PglD DTNB | SKKanGAS inh | FN deposition inh | Rtt109 Vps75 | CSC inhib
CCc1nnc(NC(=O)c2nc(S(=O)(=O)Cc3ccccc3)ncc2Cl)s1 | 3.2 | 0.8 | -0.3 | 8.3 | 12.4 | 100.6*
COC(=O)CSc1nc(N)c2c3c(sc2n1)C(c1ccccc1)SC(c1ccccc1)C3 (stereo not drawn) | -31.2 | . | 41.1 | . | -4.5 | +
COc1ccc(-c2oc3ncnc(NCCN4CCOCC4)c3c2-c2ccc(OC)cc2)cc1 | 5.4 | -0.9 | 27.9 | . | -4.4 | 33.7
O=C(Nc1ccc2c(c1)[C@@H]1C[C@@H](CC(=O)N3CCc4ccccc4C3)O[C@H](CO)[C@@H]1O2)NC1CCCC1 | . | 2.8 | . | . | . | .
C[C@H]1CN([C@@H](C)CO)C(=O)Cc2cc(NC(=O)C3CC3)ccc2O[C@H]1CN(C)CC1CCCCC1 | . | 5.7 | . | . | . | .
CN(C)CCCn1cnc2c(c1=N)C(c1ccccc1)c1ccc3ccccc3c1O2 (stereo not drawn) | -6.5 | -12.6 | 0.4 | 1.6 | -7.7 | 104.5*
Cc1ccc(N(C)S(=O)(=O)c2cc(-c3cnc(C4CC4)o3)ccc2C)cc1 | -7.1 | 0.3 | 7.8 | -3.3 | -4.9 | 39.6
O=C(Nc1ccc2c(c1)[C@H]1C[C@H](CC(=O)N3CCOCC3)O[C@@H](CO)[C@H]1O2)NC1CCCCC1 | . | -4.7 | . | -6.8 | . | .
COC(=O)C1=C(C)N(Cc2ccccc2)C(=NCc2cccc(Cl)c2)N[C@H]1c1cccc(F)c1 | 28.7 | 2.4 | . | . | 13.3 | 134.2*
NNC(=O)c1ccc(OCC2CC(c3ccc(Cl)cc3)=NO2)cc1 (stereo not drawn) | 16.2 | -7.7 | 50.6* | -3.4 | 2.7 | 38.9
c1ccc2c3c([nH]c2c1)-c1[nH]ncc1CC3 | -0.9 | 2.2 | -7.5 | . | 13.2 | 7.5
CC(C)(C)C(=O)/C(=C/c1ccc(Cl)cc1)n1cncn1 | -21.6 | 0.4 | -1.0 | 11.4 | 0.0 | 30.2
COc1ccc(CN2CCc3ccc(NC(=O)c4ccncc4)cc3C2)c(F)c1 | 3.1 | 4.0 | 49.8* | 8.5 | 1.0 | -7.6
C=CCOC(=O)C1=C(C)NC(SCC(N)=O)=C(C#N)C1c1ccc(C)cc1 (stereo not drawn) | -6.4 | -1.7 | 1.7 | 2.7 | 5.0 | 2.6
CCCCCCOC(=O)Sc1nc2ccccc2o1 | 128.4* | 3.2 | 2.0 | -3.9 | 9.4 | 38.5
N#Cc1nccnc1S(=O)(=O)c1cccs1 | . | . | 37.7 | 40.0* | . | 14.1
O=C(NCCN1CCOCC1)NC1(C(F)(F)F)Oc2ccc(Cl)cc2O1 (stereo not drawn) | 7.5 | . | -3.2 | 7.0 | 0.2 | ?
CCOC(=O)c1c(CSc2ccc(CC)cc2)oc2ccc(O)c(CN(C)C)c12 | 14.7 | -0.3 | 0.9 | 4.7 | -0.1 | 81.5*
O=C(Nc1ccc(Cl)c(Cl)c1)N[C@@H]1CC[C@H](CCn2cc(C3CCCCC3)nn2)O[C@@H]1CO | . | -3.5 | . | -10.2 | . | .
COc1ccc(CN(C)C[C@@H]2OCCCC[C@H](C)Oc3ccc(NS(=O)(=O)c4ccccc4)cc3C(=O)N([C@H](C)CO)C[C@@H]2C)cc1 | . | 3.6 | . | -2.9 | . | .
O=[N+]([O-])c1ccc(CP(=O)(c2ccccc2)c2ccccc2)cc1 | 0.3 | -7.7 | 2.9 | -2.8 | -4.3 | 80.6*
CCCCn1c(N)c(-c2nc3ccccc3s2)c2c([N+](=O)[O-])nn(CC)c(=O)c21 | 11.8 | 5.2 | 6.5 | 0.6 | -6.4 | -4.6
Cc1cccc(-c2oc3ccccc3c2C#CCCCCO)c1 | -5.2 | -1.2 | 75.7* | -1.9 | -6.0 | 100.9*
O=C(OCC(=O)N1CCN(C(=O)c2ccco2)CC1)c1cc(-c2ccccc2)nc2ccccc12 | 100.8* | -2.0 | -2.5 | . | 1.7 | -9.3
C[C@H](CO)N1C[C@H](C)[C@H](CN(C)S(=O)(=O)c2ccc(Cl)cc2)Oc2ccc(NC(=O)Nc3ccc(C(F)(F)F)cc3)cc2C1=O | . | 1.0 | . | -4.0 | . | .
SMILES | PfHsp90 set2 | PglD DTNB | SKKanGAS inh | FN deposition inh | Rtt109 Vps75 | CSC inhib
CO[C@@H]1CN(C)C(=O)c2ccc(NC(=O)C3CCOCC3)cc2OC[C@H](C)N(Cc2cccnc2)C[C@H]1C | . | 1.6 | . | -2.3 | . | .
O=C(C[C@@H]1C=C[C@@H](NS(=O)(=O)c2ccccc2)[C@@H](CO)O1)NCc1ccncn1 | . | 3.7 | . | . | . | .
S=C1NC2(CCCCC2)Cc2ccccc21 | -14.4 | -2.1 | -1.9 | 7.3 | 50.5* | 1.8
CCCC#Cc1ccc2c(c1)O[C@H](CN(C)CCC)[C@@H](C)CN([C@H](C)CO)S2(=O)=O | . | -0.1 | . | . | . | .
COc1ccc(-c2csc(NS(=O)(=O)c3ccc([N+](=O)[O-])cc3)n2)cc1 | -11.0 | . | 10.8 | . | -1.1 | -12.6
COc1ccc(NC(=O)N(C)C[C@H]2Oc3c(NC(=O)CCCCCC(=O)Nc4ccccc4N)cccc3C(=O)N([C@H](C)CO)C[C@H]2C)cc1 | . | . | . | -2.3 | . | .
N=C1/C(=C\c2ccc(OC(=O)c3ccccc3Cl)cc2)C(=O)N=C2SC(N3CCOCC3)=NN12 | -23.8 | 3.0 | 53.5* | -7.6 | 6.0 | -3.4
O=C(Oc1ccc([N+](=O)[O-])cc1)c1cccnc1 | -9.8 | . | -3.0 | -9.3 | 1.0 | 6.6
COc1ccc(-c2csc(/C(C#N)=C\c3ccc(O)c([N+](=O)[O-])c3)n2)cc1OC | -8.4 | -2.6 | 94.7* | -5.2 | -4.7 | 44.7
Cc1ccc(-c2ccc(/C=N\NC(=O)c3cc4c(ccc5ccccc54)o3)o2)cc1[N+](=O)[O-] | -5.9 | 6.9 | -2.2 | . | -0.1 | -3.4
COc1ccc(NC(=O)N(C)C[C@H]2OCCCC[C@H](C)Oc3ccc(NS(=O)(=O)c4ccc(OC)cc4)cc3C(=O)N([C@H](C)CO)C[C@@H]2C)cc1 | . | -2.4 | . | 6.4 | . | .
CCCN1C/C(=C/c2ccc3c(c2)OCO3)C(=O)/C(=C/c2ccc3c(c2)OCO3)C1 | 13.8 | -7.6 | 0.5 | 8.6 | 1.4 | 87.4*
O=C(NCc1ccc(F)cc1)[C@@H]1[C@@H](CO)[C@@H]2Cn3c(cccc3=O)[C@H]1N2C(=O)c1cnccn1 | . | -1.0 | . | . | . | .
COc1ccc(CN(C)C[C@@H]2OCCCC[C@@H](C)Oc3ccc(NS(=O)(=O)c4ccc(C)cc4)cc3C(=O)N([C@H](C)CO)C[C@H]2C)cc1 | . | -6.1 | . | . | . | .
N#C[C@@H]1[C@@H](c2ccccc2C2=CCCC2)[C@H](CO)N1C(=O)NC1CCCCC1 | . | . | . | -3.9 | . | .
CCCN(CCC)S(=O)(=O)c1ccc(C(=O)Nc2nnc(-c3cc(OC)cc(OC)c3)o2)cc1 | -46.2 | -6.1 | 102.1* | . | 4.5 | 56.9
CC(C)(C)CC(=O)N1CCC(c2nc3c(nnn3Cc3c(F)cccc3Cl)c(=O)[nH]2)CC1 | -2.0 | 0.5 | 73.8* | -5.4 | 13.3 | -14.8
CC(C)(C)OC(=O)NCCCC[C@H](NC(=O)c1[nH]cnc1C(=O)Nc1ccccc1)C(=O)OC(C)(C)C | . | -1.3 | 34.3 | 6.2 | 2.5 | .
Cc1ccccc1-c1ccc([C@@H]2[C@H](CO)N3CCCCN(C(=O)Nc4ccc(F)cc4)C[C@@H]23)cc1 | . | -2.4 | . | . | . | .
CC(C)NC(=O)Nc1cccc2c1O[C@@H](CN(C)S(C)(=O)=O)[C@H](C)CN([C@H](C)CO)C2=O | . | -2.1 | . | -10.1 | . | .
Oc1ccc(Nc2nc3ccccc3nc2Nc2ccc(O)cc2)cc1 | -9.3 | -1.4 | 11.7 | . | 28.8 | 77.9*

Assay outcomes from PubChem BioAssay.
